Measurements taken from article PMC4132832 (Biochemical pharmacology, 2013).
Where a name gives a salt, the structure may show the parent alone.

Molecular target: Kir6.1/SUR2B channel (Rattus norvegicus, UniProt Q63664)
Assay: whole-cell voltage clamp, HEK293
Assay type: cell-based
Outline: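 Rat Kir6.1 and SUR2B co-expressed in HEK293 with GFP marker, whole-cell patched at room temperature, holding 0 mV, 600-ms steps to -80 mV, symmetric 145 mM K+. Bath: K-gluconate/KCl, EGTA, glucose, HEPES pH 7.4. Pipette adds 1 mM K2ATP, 0.5 mM NaADP and 1 mM MgCl2. Plateau current normalized to the pinacidil/glibenclamide window. IC50 from Hill fit.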

Kir6.1/SUR2B channel, sequence (Q63664 whole entry): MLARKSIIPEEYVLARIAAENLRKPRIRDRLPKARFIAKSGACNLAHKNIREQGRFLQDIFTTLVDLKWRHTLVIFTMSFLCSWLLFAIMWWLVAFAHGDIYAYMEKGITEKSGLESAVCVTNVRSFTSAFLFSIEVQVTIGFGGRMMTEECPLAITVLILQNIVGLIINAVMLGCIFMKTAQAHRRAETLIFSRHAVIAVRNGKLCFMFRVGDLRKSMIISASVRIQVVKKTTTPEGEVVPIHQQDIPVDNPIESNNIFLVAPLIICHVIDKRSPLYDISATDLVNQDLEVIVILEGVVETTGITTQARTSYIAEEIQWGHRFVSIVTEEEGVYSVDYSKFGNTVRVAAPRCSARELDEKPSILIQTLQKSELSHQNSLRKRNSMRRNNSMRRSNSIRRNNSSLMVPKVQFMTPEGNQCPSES
Kir6.1/SUR2B channel, sequence (P70170 whole entry partner): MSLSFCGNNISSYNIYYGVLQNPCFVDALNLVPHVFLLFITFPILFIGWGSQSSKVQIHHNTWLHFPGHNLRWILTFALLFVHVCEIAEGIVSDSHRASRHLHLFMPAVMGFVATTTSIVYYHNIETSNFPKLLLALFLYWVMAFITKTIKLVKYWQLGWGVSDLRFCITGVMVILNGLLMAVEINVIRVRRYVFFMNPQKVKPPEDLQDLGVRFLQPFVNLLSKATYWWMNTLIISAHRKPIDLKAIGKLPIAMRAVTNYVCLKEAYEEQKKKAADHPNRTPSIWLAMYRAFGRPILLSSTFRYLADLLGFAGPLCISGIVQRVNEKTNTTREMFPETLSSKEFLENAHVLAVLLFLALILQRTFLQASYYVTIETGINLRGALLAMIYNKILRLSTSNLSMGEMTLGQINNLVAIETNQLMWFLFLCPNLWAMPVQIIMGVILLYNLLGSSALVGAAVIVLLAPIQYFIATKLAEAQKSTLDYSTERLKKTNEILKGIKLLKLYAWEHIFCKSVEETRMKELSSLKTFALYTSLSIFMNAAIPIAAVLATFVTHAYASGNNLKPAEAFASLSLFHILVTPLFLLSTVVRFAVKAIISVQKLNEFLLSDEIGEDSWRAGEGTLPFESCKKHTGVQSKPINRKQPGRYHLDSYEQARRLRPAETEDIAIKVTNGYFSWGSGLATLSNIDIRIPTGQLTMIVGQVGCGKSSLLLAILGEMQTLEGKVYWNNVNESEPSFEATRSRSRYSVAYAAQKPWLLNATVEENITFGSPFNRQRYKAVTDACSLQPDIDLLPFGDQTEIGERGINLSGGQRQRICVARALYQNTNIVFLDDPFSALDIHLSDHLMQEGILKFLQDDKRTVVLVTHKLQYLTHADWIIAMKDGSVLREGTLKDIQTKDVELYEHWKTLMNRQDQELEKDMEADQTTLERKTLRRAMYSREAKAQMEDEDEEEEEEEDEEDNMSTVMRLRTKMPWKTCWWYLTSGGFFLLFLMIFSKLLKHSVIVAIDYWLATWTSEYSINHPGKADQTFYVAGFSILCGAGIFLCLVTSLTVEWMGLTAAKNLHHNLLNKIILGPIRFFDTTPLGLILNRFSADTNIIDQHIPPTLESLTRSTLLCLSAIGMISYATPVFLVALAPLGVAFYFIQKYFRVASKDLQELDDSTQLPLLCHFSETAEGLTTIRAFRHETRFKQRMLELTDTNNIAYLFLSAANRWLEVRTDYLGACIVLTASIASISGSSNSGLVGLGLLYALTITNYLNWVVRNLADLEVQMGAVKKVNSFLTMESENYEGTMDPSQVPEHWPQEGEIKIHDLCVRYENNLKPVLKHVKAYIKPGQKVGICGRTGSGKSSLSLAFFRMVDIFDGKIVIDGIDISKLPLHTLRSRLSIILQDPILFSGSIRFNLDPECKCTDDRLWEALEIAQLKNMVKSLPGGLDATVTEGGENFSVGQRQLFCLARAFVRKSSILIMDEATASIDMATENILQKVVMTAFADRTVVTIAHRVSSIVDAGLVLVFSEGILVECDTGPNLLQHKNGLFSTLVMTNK

Row | SMILES | IC50 [µM]
1 | Cc1cc(SCc2sc(-c3ccc(C(F)(F)F)cc3)nc2C)ccc1OCC(=O)O [GW501516, 2-[2-methyl-4-[[4-methyl-2-[4-(trifluoromethyl)phenyl]-1,3-thiazol-5-yl]methylsulfanyl]phenoxy]acetic acid] | 120
2 | CN(CCOc1ccc(CC2SC(=O)NC2=O)cc1)c1ccccn1 (stereo not drawn) [Rosiglitazone, 5-[[4-[2-[methyl(pyridin-2-yl)amino]ethoxy]phenyl]methyl]-1,3-thiazolidine-2,4-dione] | 12
3 | Cc1c(C)c2c(c(C)c1O)CCC(C)(COc1ccc(CC3SC(=O)NC3=O)cc1)O2 (stereo not drawn) [Troglitazone, 5-[[4-[(6-hydroxy-2,5,7,8-tetramethyl-3,4-dihydrochromen-2-yl)methoxy]phenyl]methyl]-1,3-thiazolidine-2,4-dione] | 100
4 | CC(C)OC(=O)C(C)(C)Oc1ccc(C(=O)c2ccc(Cl)cc2)cc1 [Fenofibrate, propan-2-yl 2-[4-(4-chlorobenzoyl)phenoxy]-2-methylpropanoate] | 80
5 | Cc1oc(-c2ccccc2)nc1CCC(=O)c1ccc(CC2SC(=O)NC2=O)cc1 (stereo not drawn) [Darglitazone, 5-[[4-[3-(5-methyl-2-phenyl-1,3-oxazol-4-yl)propanoyl]phenyl]methyl]-1,3-thiazolidine-2,4-dione] | 25
6 | O=C1NC(=O)C(Cc2ccc3c(c2)CC[C@H](Cc2ccccc2)O3)S1 (stereo partly drawn) [Englitazone, 5-[(2-benzyl-3,4-dihydro-2H-chromen-6-yl)methyl]-1,3-thiazolidine-2,4-dione] | 7
7 | CC1(COc2ccc(CC3SC(=O)NC3=O)cc2)CCCCC1 (stereo not drawn) [Ciglitazone, 5-[[4-[(1-methylcyclohexyl)methoxy]phenyl]methyl]-1,3-thiazolidine-2,4-dione] | 120
8 | CCOc1ccc(C=C2SC(=O)N(CCN)C2=O)cc1 [A6355, 3-(2-aminoethyl)-5-[(4-ethoxyphenyl)methylidene]-1,3-thiazolidine-2,4-dione hydrochloride] | 8
9 | O=C1NC(=O)C(Cc2ccc(O)cc2)S1 (stereo not drawn) [CDS005865, 5-(4-hydroxybenzyl)-2,4-thiazolidinedione] | > 100
10 | CCc1ccc(C(=O)COc2ccc(CC3SC(=O)NC3=O)cc2)nc1 (stereo not drawn) [Cay10415, 5-[[4-[2-(5-ethylpyridin-2-yl)-2-oxoethoxy]phenyl]methyl]-1,3-thiazolidine-2,4-dione] | 15
11 | O=C1NC(=O)/C(=C/c2ccc3nccnc3c2)S1 [AS605240, (5Z)-5-(quinoxalin-6-ylmethylidene)-1,3-thiazolidine-2,4-dione] | 60
12 | Cc1ccc(C)c(OCCCC(C)(C)C(=O)O)c1 [Gemfibrozil, 5-(2,5-dimethylphenoxy)-2,2-dimethylpentanoic acid] | 290
13 | Cc1cc(SCc2sc(-c3ccc(C(F)(F)F)c(F)c3)nc2C)ccc1OCC(=O)O [GW0742, 2-[4-[[2-[3-fluoro-4-(trifluoromethyl)phenyl]-4-methyl-1,3-thiazol-5-yl]methylsulfanyl]-2-methylphenoxy]acetic acid] | 80
14 | CCc1ccc(CCOc2ccc(CC3SC(=O)NC3=O)cc2)nc1 (stereo not drawn) [Pioglitazone, 5-[[4-[2-(5-ethylpyridin-2-yl)ethoxy]phenyl]methyl]-1,3-thiazolidine-2,4-dione] | 95
15 | O=C1NC(=O)/C(=C/c2ccc(-c3ccc(F)cc3O)o2)S1 [AS-252424, (5Z)-5-[[5-(4-fluoro-2-hydroxyphenyl)furan-2-yl]methylidene]-1,3-thiazolidine-2,4-dione] | 4
